Measurements published in ChEMBL document CHEMBL2169753, “Pharmacophore-based virtual screening and biological evaluation of small molecule inhibitors for protein arginine methylation” (J Med Chem, 2012).
The source made the active and inactive calls. The calls are words filed in the database; no cut-off is given here.

Experiments:
LNCaP [1] = assay: Inhibition of cell proliferation of human LNCAP cells in regular medium after 3 days; format: functional
Procedure, shortened: (§1)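 LNCaP C-81 cells (passage 80–120) grown in phenol red-positive RPMI 1640 with 5% FBS, 2 mM glutamine, 50 µg/ml gentamicin at 37°C, 5% CO2. Plated at 2×10³ cells/well for 3 days, then exposed to compound (DMSO stock diluted 1000×; DMSO-matched controls) for 3 days. Cells counted with an image-based counter and normalized to control. Three independent experiments in triplicate, mean ± SD.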

LNCaP [2] = assay: Inhibition of cell proliferation of human LNCAP cells in steroid reduced condition after 3 days; format: functional
Procedure, shortened: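 C-81 cells (passage 80–120) plated at 2×10³ cells/well for 3 days, then starved 2 days in phenol red-free RPMI 1640 with 5% charcoal/dextran-treated FBS, 2 mM glutamine, 50 µg/ml gentamicin and 1 nM DHT. Refed with this medium, then treated for 3 days (solvent controls). Cells counted and normalized to control. Three independent experiments in triplicate, mean ± SD.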

LNCaP [3] = assay: Antiproliferative activity against human LNCAP cells in regular medium after 3 days; format: functional, cell-based; procedure, shortened: as §1
Histone H4 [4] = target: T1, Histone H4 (Homo sapiens, UniProt P62805); assay: Binding affinity to fluorescein-labeled Histone H4(1-20) by spectrofluorometry
Procedure, shortened: (§2)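 H4(1-20) peptide bearing fluorescein on a Dpr residue, 1 µM, in 50 mM HEPES pH 8.0, 10 mM NaCl, 1 mM DTT at 30°C. Titrated with compound from 1 to 100 µM. Excitation 498 nm; emission intensity followed at 523–524 nm. Kd taken from the fluorescence titration.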

[5] = target: Protein arginine N-methyltransferase 5 (Homo sapiens) (UniProt O14744); assay: Inhibition of His6x-tagged PRMT5 expressed in Escherichia coli BL21 (DE3) using Histone H4(1-20 substrate in the presence of [14C] SAM assessed as residual activity at 30 uM by liquid scintillation counting
Chain of Protein arginine N-methyltransferase 5 (Homo sapiens) (O14744 whole entry): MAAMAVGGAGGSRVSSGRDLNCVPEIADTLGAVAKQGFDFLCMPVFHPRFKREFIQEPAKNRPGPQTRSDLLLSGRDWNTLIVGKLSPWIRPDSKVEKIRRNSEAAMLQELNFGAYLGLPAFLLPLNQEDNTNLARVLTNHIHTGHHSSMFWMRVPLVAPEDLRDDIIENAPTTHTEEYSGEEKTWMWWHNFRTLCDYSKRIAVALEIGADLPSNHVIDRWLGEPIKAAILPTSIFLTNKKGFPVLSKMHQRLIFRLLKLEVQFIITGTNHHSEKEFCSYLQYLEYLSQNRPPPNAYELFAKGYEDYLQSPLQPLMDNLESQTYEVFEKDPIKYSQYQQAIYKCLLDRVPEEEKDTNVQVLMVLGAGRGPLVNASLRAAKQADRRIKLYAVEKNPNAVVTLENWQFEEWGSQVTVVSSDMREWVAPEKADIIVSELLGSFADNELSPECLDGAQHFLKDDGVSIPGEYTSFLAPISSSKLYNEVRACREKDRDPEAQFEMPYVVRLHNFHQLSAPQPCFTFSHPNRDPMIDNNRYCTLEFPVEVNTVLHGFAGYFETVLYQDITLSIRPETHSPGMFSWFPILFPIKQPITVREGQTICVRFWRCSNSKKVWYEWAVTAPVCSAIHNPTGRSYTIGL
Procedure, shortened: (§3)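 Recombinant PRMT4 (0.3 µM) with H3(1-31) at 400 µM, or PRMT5 (1 µM) with H4(1-20) at 2 µM. Substrate and 5 µM [14C]-SAM preincubated 5 min in 50 mM HEPES pH 8.0, 10 mM NaCl, 1 mM DTT at 30°C before enzyme was added. Reactions run 2 h (PRMT4) or 6 h 30 min (PRMT5), with or without 30 µM compound in 2% DMSO. Stopped on P81 paper, washed with NaHCO3, counted by scintillation. Activity normalized to no-inhibitor control.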

[6] = target: T2, Histone-arginine methyltransferase CARM1 (Homo sapiens) (UniProt Q86X55); assay: Inhibition of His6x-tagged PRMT4 expressed in Escherichia coli BL21 (DE3) using Histone H3(1-31) substrate in the presence of [14C] SAM assessed as residual activity at 30 uM by liquid scintillation counting; procedure, shortened: as §3
T2 sequence (whole entry): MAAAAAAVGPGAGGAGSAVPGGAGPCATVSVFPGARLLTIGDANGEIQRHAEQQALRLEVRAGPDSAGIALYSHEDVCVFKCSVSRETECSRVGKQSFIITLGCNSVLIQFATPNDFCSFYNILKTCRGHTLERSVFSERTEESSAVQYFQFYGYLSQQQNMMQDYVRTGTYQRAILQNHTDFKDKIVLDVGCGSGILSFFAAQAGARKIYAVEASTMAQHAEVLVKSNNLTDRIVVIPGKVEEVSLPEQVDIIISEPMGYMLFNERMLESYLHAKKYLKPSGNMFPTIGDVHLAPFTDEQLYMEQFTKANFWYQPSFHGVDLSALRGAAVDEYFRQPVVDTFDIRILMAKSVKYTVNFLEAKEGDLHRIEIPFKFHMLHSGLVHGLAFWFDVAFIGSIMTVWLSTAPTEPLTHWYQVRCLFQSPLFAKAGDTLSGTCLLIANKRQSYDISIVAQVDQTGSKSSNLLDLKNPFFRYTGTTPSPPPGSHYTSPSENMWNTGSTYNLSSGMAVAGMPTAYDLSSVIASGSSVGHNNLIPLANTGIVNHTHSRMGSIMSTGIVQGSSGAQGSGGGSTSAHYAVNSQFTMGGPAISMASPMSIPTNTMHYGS

[7] = target: Histone acetyltransferase p300 (Homo sapiens, UniProt Q09472); assay: Inhibition of recombinant p300 HAT domain using Histone H4(1-20) substrate assessed as inhibition of histone acetyltransferase activity after 10 mins by liquid scintillation counting
Chain of Histone acetyltransferase p300 (Q09472 whole entry, the tested form may be a part): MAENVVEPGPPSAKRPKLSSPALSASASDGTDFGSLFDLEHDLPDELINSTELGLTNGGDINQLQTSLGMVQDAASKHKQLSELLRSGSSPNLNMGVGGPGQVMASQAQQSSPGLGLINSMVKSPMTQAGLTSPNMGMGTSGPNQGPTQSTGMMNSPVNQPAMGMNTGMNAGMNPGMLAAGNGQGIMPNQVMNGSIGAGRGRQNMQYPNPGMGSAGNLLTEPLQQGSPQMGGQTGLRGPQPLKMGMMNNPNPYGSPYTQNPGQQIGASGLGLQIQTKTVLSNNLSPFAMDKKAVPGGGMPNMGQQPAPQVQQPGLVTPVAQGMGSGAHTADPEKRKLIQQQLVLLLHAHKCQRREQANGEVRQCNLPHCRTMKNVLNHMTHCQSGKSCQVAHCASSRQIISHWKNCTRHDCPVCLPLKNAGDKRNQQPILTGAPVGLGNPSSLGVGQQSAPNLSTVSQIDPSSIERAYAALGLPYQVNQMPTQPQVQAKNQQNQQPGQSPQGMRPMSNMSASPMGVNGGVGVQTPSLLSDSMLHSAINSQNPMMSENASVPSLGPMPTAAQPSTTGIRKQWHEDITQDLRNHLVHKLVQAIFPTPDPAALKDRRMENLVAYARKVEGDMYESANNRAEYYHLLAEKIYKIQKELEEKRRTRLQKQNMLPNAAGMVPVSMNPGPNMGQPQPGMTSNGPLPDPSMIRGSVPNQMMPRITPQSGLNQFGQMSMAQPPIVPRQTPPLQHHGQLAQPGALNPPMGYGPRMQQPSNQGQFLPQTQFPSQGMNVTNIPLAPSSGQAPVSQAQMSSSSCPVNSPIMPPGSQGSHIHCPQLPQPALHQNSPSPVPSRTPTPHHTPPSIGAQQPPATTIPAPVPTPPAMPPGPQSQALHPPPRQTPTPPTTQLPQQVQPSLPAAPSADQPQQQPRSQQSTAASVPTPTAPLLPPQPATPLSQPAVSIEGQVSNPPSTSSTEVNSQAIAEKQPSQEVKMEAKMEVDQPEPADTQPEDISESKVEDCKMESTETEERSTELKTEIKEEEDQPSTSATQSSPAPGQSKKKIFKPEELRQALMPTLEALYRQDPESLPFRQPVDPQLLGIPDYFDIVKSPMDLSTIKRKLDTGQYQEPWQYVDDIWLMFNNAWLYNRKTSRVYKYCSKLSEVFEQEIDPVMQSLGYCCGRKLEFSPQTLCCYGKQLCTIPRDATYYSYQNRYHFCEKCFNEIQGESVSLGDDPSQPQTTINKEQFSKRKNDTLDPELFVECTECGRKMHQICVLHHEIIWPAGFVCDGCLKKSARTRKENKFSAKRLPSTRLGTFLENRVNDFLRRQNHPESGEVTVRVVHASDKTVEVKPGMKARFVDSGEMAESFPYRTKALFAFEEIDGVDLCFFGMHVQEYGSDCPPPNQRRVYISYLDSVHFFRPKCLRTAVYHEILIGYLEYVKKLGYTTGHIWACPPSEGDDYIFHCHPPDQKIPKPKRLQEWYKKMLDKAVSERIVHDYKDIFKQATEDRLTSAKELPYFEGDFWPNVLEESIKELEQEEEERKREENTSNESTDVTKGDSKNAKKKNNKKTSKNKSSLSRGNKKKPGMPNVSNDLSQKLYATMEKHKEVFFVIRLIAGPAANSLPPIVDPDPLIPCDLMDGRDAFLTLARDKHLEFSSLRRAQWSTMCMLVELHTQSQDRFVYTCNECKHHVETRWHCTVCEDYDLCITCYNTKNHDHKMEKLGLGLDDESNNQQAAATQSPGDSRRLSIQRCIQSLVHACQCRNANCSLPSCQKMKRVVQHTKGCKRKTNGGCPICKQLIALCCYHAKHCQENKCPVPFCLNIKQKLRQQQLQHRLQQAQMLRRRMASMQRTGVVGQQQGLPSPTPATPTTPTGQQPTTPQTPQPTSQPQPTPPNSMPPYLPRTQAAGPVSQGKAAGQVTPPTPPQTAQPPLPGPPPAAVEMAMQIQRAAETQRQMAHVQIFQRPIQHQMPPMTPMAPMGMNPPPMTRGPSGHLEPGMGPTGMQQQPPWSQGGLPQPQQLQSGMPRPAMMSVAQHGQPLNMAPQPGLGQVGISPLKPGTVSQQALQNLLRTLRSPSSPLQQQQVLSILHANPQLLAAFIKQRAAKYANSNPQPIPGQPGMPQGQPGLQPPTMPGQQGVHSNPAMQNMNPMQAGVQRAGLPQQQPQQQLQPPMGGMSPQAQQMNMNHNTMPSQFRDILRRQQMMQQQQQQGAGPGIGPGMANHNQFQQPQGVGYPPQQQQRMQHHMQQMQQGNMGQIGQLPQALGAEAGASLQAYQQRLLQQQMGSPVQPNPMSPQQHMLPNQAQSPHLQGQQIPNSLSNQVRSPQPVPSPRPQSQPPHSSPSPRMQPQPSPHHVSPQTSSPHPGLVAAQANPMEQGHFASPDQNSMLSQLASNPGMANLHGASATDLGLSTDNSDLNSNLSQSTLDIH
Procedure, shortened: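 p300 HAT domain (residues 1287–1666), 0.03 µM, incubated with 10 µM H4-20, 5 µM [14C]-acetyl CoA and increasing compound in 50 mM HEPES pH 8.0, 50 mM NaCl, 0.5 mM DTT, 1 mM EDTA at 30°C for 10 min. Stopped on P81 paper and counted by liquid scintillation. Fractional activity plotted against concentration to give IC50.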

Histone H4 [8] = target: T1, Histone H4; assay: Binding affinity to fluorescein-labeled Histone H4(1-20) assessed as peptide fluorescence quenching by spectrofluorometry; procedure, shortened: as §2

| Kd (Histone H4 [4]) [µM] | Activity [5] [%] | Activity [6] [%] | IC50 [7] [µM] | inhibition [7] | Activity (Histone H4 [8]) | Structure (SMILES) | inhibition (INH) (LNCaP [1]) [%] | inhibition (INH) (LNCaP [2]) [%] | inhibition (LNCaP [3]) |
| --- | --- | --- | --- | --- | --- | --- | --- | --- | --- |
|  |  |  |  |  |  | O=C(NN=C1C=CC(=NOS(=O)(=O)c2ccccc2)C=C1)c1cc2ccccc2cc1O | 70 | 30 | Dose-dependent effect |
| 23.8 | 20 | 38 | 15.2 | Dose-dependent effect | Active | O=C(c1ccc(O)c(NC(=O)c2cccc3ccccc23)c1)c1ccc(O)c(NC(=O)c2cccc3ccccc23)c1 | 32 |  |  |
